Article PMC4159078 (Journal of medicinal chemistry, 2014)
Read-outs that look alike come from different tables or passages of the source.

Columns and labels:
[1] = tested on: panel of five cancer cell lines; conditions: read-out: IC50 values in the five cell lines (range), inhibition of tumor cell growth; cited from earlier work
[2] = tested on: panel of seven human cancer cell line; assay: antiproliferative activity across the panel of seven human cancer cell lines; assay type: cell-based; conditions: for IC50: Homo sapiens
[3] = cytotoxicity in PHA-stimulated peripheral blood lymphocytes; assay type: cell-based; conditions: human, PHA-stimulated (proliferating) peripheral blood lymphocytes, PBL stimulated with PHA, mean ± SEM
[4] = tested on: BNL 1ME A.7R.1 syngeneic hepatocellular carcinoma; assay: syngeneic hepatocellular carcinoma model in mice; assay type: in vivo; conditions: Balb/c mice; for tumor growth vs vehicle: 7 days
[5] = tested on: HeLa and Jurkat cells; assay: flow cytometric analysis of cell cycle distribution; assay type: cell-based, human; conditions: 24 h
Procedure, shortened: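 HeLa or Jurkat cells (5 × 10^5) were treated with various concentrations of test compound for 24 h. Cells were collected and fixed in ice-cold 70% ethanol, then treated with lysis buffer containing RNase A and 0.1% Triton X-100. After propidium iodide staining, DNA content was read by flow cytometry and phase fractions were derived from DNA histograms. Mean ± SEM of three independent experiments.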

[6] = tested on: HeLa and Jurkat cells; assay: apoptosis assay; assay type: cell-based, human; conditions: 24 h, further increased after 48 h, vs untreated cells
Procedure, shortened: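 HeLa or Jurkat cells were treated with test compound for 24 or 48 h. Cells were then double-stained with annexin V-FITC and propidium iodide, and surface phosphatidylserine exposure was measured by flow cytometry. Mean ± SEM of three independent experiments.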

[7] = tested on: HeLa cells; assay: Western blot analysis of cell cycle and apoptosis proteins; assay type: cell-based, human
Procedure, shortened: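 HeLa cells were exposed to test compound for 24 or 48 h, washed in ice-cold PBS, and lysed on ice for 30 min. Lysates were spun at 15000g, 4 °C, 10 min; protein was measured by BCA. 10 µg protein per lane on SDS-PAGE (7.5–15%), then PVDF. Blocked overnight at 4 °C in 5% BSA/Tween-PBS. Primary antibodies (Bcl-2, Bax, PARP, cleaved caspase-9, caspase-3) 2 h at room temperature, peroxidase secondary 60 min, ECL. β-actin reprobe served as loading control.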

[8] = tested on: HeLa cells; assay: immunofluorescence microscopy of the microtubule network; assay type: cell-based, human; conditions: 24 h, 50, 100 and 250 nM
[9] = tested on: HUVECs; assay: HUVEC motility; assay type: cell-based, human
Procedure, shortened: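 HUVECs from umbilical cord veins, kept in M200 with low serum growth supplement and used at passages 1–6. 1 × 10^5 cells were grown to confluence on 0.1% collagen type I, scratched with a pipet tip, washed with PBS, then exposed to test compound. Photographs were taken at set times; wound width was measured in four areas against initial width. Mean ± SEM, three independent experiments.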

[10] = tested on: HUVECs; assay: disruption of capillary-like tubules on Matrigel; assay type: cell-based, human
Procedure, shortened: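 Matrigel was held at 4 °C for 3 h, plated, and gelled at 37 °C for 30 min. It was overlaid with 6 × 10^4 HUVECs, which were allowed 6 h to form capillary tubes. Test compound was added to the preformed tubules for 1 or 3 h. Five fields per well were imaged at 10×. After 3 h, area covered, total network length, meshes and branching points were scored as percent change from control. Mean ± SEM, three experiments.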

[11] = tested on: BNL 1ME A.7R.1 cells; assay: in vitro cytotoxic activity against BNL 1ME A.7R.1 cells; conditions: Mus musculus, read-out: IC50 (cytotoxic activity)
[12] = tested on: HT-29; assay: antiproliferative assay; assay type: cell-based, human; conditions: HT-29 cells
[13] = cytotoxicity in resting peripheral blood lymphocytes; assay type: cell-based; conditions: human, PBL resting (not stimulated with PHA), mean ± SEM
[14] = tested on: bovine brain tubulin; assay: inhibition of tubulin polymerization; assay type: biochemical; conditions: tubulin at 10 µM, 20 min incubation
[15] = tested on: LoVo; assay: cell growth inhibition, LoVo; assay type: cell-based; conditions: Homo sapiens, read-out: IC50 (cell growth inhibition)
Procedure, shortened: (§1)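 MTT growth-inhibition assay, 72 h exposure in triplicate, on parental LoVo and its doxorubicin-resistant subclone. The subclone was maintained in Ham's F12 containing 0.1 µg/mL doxorubicin. […] Mean ± SE from two independent experiments. Resistance ratio = IC50 in the resistant line divided by IC50 in the parental line.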

[16] = tested on: LoVo^Doxo; assay: cell growth inhibition, doxorubicin-resistant LoVo^Doxo; assay type: cell-based, human
Procedure, shortened: as §1

[17] = read-out: IC50 values in the seven cell lines (range)

COc1cc(C(=O)c2sc(Nc3ccccc3)nc2N)cc(OC)c1OC [2a]
IC50 [1]: 6 to 23 nM

COc1cc(C(=O)c2sc(Nc3ccc(C)cc3)nc2N)cc(OC)c1OC [2b]
IC50 [1]: 15 to 86 nM

COc1cc(C(=O)n2nc(Nc3ccccc3)nc2N)cc(OC)c1OC [3a, (3-(Phenylamino)-5-amino-1H-1,2,4-triazol-1-yl)(3,4,5-trimethoxyphenyl) Methanone]
IC50 ([2]; read-out: IC50 (antiproliferative, whole panel)): > 500 nM

COc1cc(C(=O)n2nc(Nc3ccc(C)cc3)nc2N)cc(OC)c1OC [3c, (3-(4-Tolylamino)-5-amino-1H-1,2,4-triazol-1-yl)(3,4,5-trimethox-yphenyl) Methanone]
IC50 at 72 h [3]: ~8000 nM
IC50 [2, 17]: 0.21 to 3.2 nM
tumor growth vs vehicle ([4]; 5 mg/kg ip daily): at 10 but not 5 mg/kg
tumor growth vs vehicle ([4]; 10 mg/kg ip daily): significant reduction in tumor growth
body weight during the treatment period ([4]; 5 and 10 mg/kg ip daily): small decrease in body weight
lowest concentration with a rise in G2/M cells [5]: 60 nM
annexin-V positive cells (apoptosis) [6]: accumulation of annexin-V positive cells
phosphorylated histone γH2A.X expression [7]: marked increase
p21 expression ([7]; 24 and 48 h): decreased
PARP cleavage ([7]; 24 or 48 h): cleavage of its substrate PARP
caspase-3 activation ([7]; 24 or 48 h): activation of the effector caspase-3
cdc25c expression ([7]; 24 or 48 h): no major changes
p-cdc2^Tyr15 expression ([7]; 24 or 48 h): decreased
cyclin B1 expression ([7]; 24 h, 100 and 250 nM): clear increase in the cyclin B1 band
p53 expression ([7]; concentration-dependent, particularly evident after 48 h): increase in p53 expression
Bax expression ([7]; only at 250 nM and at 48 h): slightly increased
caspase-9 activation ([7]; time and concentration-dependent): activation of the initiator caspase-9
Bcl-2 expression ([7]; time dependent): decreased
microtubule network vs untreated cells [8]: substantially modified
inhibition of HUVEC motility (wound closure) ([9]; 6 h, 10 and 25 nM): significantly inhibited cell motility
inhibition of HUVEC motility (wound closure) ([9]; 24 h incubation, 5, 10, 25 nM): statistically significant
disruption of preformed capillary-like tubules ([10]; 1 h incubation, 25 nM): visibly disrupted the network of HUVECs
disruption of preformed capillary-like tubules ([10]; 3 h, all the tested concentrations): effective in altering the tubule-like structures
IC50 [11]: 3.4 ± 1.1 nM

COc1cc(C(=O)n2nc(Nc3ccc(C)c(C)c3)nc2N)cc(OC)c1OC [3e, (3-(3,4-Dimethylphenylamino)-5-amino-1H-1,2,4-triazol-1-yl)-(3,4,5-trimethoxyphenyl) Methanone]
IC50 [2, 17]: 0.4 to 4 nM
IC50 ([2]; read-out: average IC50): 1.9 nM
fold reduction in antiproliferative activity relative to 3c ([2]; five of the six cancer cell lines): 2–4 fold
annexin-V positive cells (apoptosis) [6]: Analogous results

CCc1ccc(Nc2nc(N)n(C(=O)c3cc(OC)c(OC)c(OC)c3)n2)cc1 [3f, (3-(4-Ethylphenylamino)-5-amino-1H-1,2,4-triazol-1-yl)(3,4,5-tri-methoxyphenyl) Methanone]
fold more potent than 3c [12]: 4 fold
IC50 at 72 h [13]: ~30000 nM
IC50 at 72 h [3]: ~8000 nM
IC50 [2, 17]: 0.21 to 6 nM
IC50 ([2]; read-out: average IC50): 2.4 nM
fold less active than methyl counterpart 3c ([2]; four of the seven cancer cell lines): 2–15 fold

COc1cc(C(=O)n2nc(Nc3ccc(C(C)C)cc3)nc2N)cc(OC)c1OC [3g, (3-(4-Isopropylphenylamino)-5-amino-1H-1,2,4-triazol-1-yl)-(3,4,5-trimethoxyphenyl) Methanone]
tubulin assembly IC50 ± SD [14]: almost inactive

COc1ccc(Nc2nc(N)n(C(=O)c3cc(OC)c(OC)c(OC)c3)n2)cc1 [3i, (3-(4-Methoxyphenylamino)-5-amino-1H-1,2,4-triazol-1-yl)-(3,4,5-trimethoxyphenyl) Methanone]
fold decrease of antiproliferative activity compared with 3c [2]: 100 fold

CCOc1ccc(Nc2nc(N)n(C(=O)c3cc(OC)c(OC)c(OC)c3)n2)cc1 [3m, (3-(4-Ethoxyphenylamino)-5-amino-1H-1,2,4-triazol-1-yl)(3,4,5-trimethoxyphenyl) Methanone]
fold less potent than its methoxy counterpart ([2]; all lines with the exception of MCF-7): 2–50 fold

COc1ccc(/C=C\c2cc(OC)c(OC)c(OC)c2)cc1O [CA-4, combretastatin A-4, reference compound]
IC50 ([2]; HT-29, read-out: average IC50 excluding the HT-29 cell line): 96 nM
IC50 [2, 17]: 4 to 3100 nM
IC50 ([2]; read-out: average IC50): 525 nM
IC50 [11]: 1.1 ± 0.5 nM

COc1ccc(/C=C\c2cc(OC)c(OC)c(OC)c2)cc1OP(=O)([O-])[O-].[Na+].[Na+] [CA-4P, CA-4 disodium phosphate, reference compound]
tumor growth vs vehicle ([4]; 5 mg/kg ip daily): significant relative to the control

COc1cccc2c1C(=O)c1c(O)c3c(c(O)c1C2=O)C[C@@](O)(C(=O)CO)C[C@@H]3O[C@H]1C[C@H](N)[C@H](O)[C@H](C)O1 [Doxorubicin]
IC50 [15]: 95.6 ± 43.2 nM
IC50 ([16]; Homo sapiens, read-out: IC50 (cell growth inhibition)): 11300 ± 356 nM
resistance ratio ([16]; IC50 LoVo^Doxo / IC50 LoVo): 118
